Assay results published in ChEMBL document CHEMBL1153417, “5,7,8-Trimethyl-benzopyran and 5,7,8-trimethyl-1,4-benzoxazine aminoamide derivatives as novel antiarrhythmics against ischemia-reperfusion injury” (J Med Chem, 2009).
Activity calls are given as the source filed them. No cut-off for these calls is given here.

Test system: Heart
Experiment: Antioxidant activity in ischemia-reperfusion injury exposed Wistar rat heart assessed as malondialdehyde level per gram of wet tissue at 1 uM by thiobarbituric acid test
Assay type: functional
Conditions: not given
In short: (§1)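 Rat hearts were taken under pentobarbital (30-40 mg per animal) after iv heparin. They were perfused by Langendorff at 90 cm H2O with oxygenated KHB buffer (pH 7.2, 11 mmol l-1 glucose) at 37 °C. After 20 min equilibration came 15 min ischemia (glucose-free KHB with 10 mM Tris-HCl, N2-equilibrated), then 60 min reperfusion. Compound was present for the last 5 min of ischemia and through reperfusion; n = 3-5.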
In the case of CCN(CC)CC(=O)N1CC(C)(C)Oc2c(C)c(C)c(Cl)c(C)c21, the Activity is reported as 143 ng/g.
CCN(CC)CC(=O)N1C[C@@H](c2ccccc2)Oc2c(C)c(C)c(Cl)c(C)c21 showed an Activity of 153 ng/g.
Compound CCN(CC)CC(=O)N1CCOc2c(C)c(C)cc(C)c21 has an Activity of 152 ng/g.
CCN(CC)CC(=O)Nc1c(C)cccc1C [LIDOCAINE] showed an Activity of 160 ng/g.
With CCN(CC)CC(=O)N1CC(C)(C)Oc2c(C)c(C)cc(C)c21 the Activity was 160 ng/g.
For CCOC(=O)C1(C)CN(C(=O)CN(CC)CC)c2c(C)cc(C)c(C)c2O1 (stereo not given), the Activity was 88.6 ng/g.
Work on CCN(CC)CC(=O)N1CC(c2ccccc2)Oc2c(C)c(C)cc(C)c21 (stereo not given) yielded an Activity of 120 ng/g.
CCN(CC)CC(=O)N1CC(c2ccccc2)Oc2c(C)c(C)c(OC)c(C)c21 (stereo not given) gave an Activity of 136 ng/g.

Test system: Heart
Experiment: Antiarrhythmic activity in ischemia-reperfusion injury exposed Wistar rat heart assessed as arrhythmia score at 1 uM
Assay type: functional
Conditions: not given
In short: as §1
With CCN(CC)CC(=O)N1CC(C)(C)Oc2c(C)c(C)c(Cl)c(C)c21 the Activity was 5.7.
CCN(CC)CC(=O)N1C[C@@H](c2ccccc2)Oc2c(C)c(C)c(Cl)c(C)c21 gave an Activity of 1.
For CCN(CC)CC(=O)N1CCOc2c(C)c(C)cc(C)c21, the Activity was 1.3.
CCN(CC)CC(=O)Nc1c(C)cccc1C [LIDOCAINE] gave an Activity of 1.
CCN(CC)CC(=O)N1CC(C)(C)Oc2c(C)c(C)cc(C)c21 showed an Activity of 5.1.
With CCOC(=O)C1(C)CN(C(=O)CN(CC)CC)c2c(C)cc(C)c(C)c2O1 (stereo not given) the Activity was 1.
Compound CCN(CC)CC(=O)N1CC(c2ccccc2)Oc2c(C)c(C)cc(C)c21 (stereo not given) has an Activity of 1.
Compound CCN(CC)CC(=O)N1CC(c2ccccc2)Oc2c(C)c(C)c(OC)c(C)c21 (stereo not given) has an Activity of 1.

Test system: Heart
Experiment: Antiarrhythmic activity in ischemia-reperfusion injury exposed Wistar rat heart assessed as premature ventricular beats at 1 uM relative to untreated control
Assay type: functional
Conditions: not given
In short: as §1
CCN(CC)CC(=O)N1CC(C)(C)Oc2c(C)c(C)c(Cl)c(C)c21 showed an Activity of 2.1%.
With CCN(CC)CC(=O)N1C[C@@H](c2ccccc2)Oc2c(C)c(C)c(Cl)c(C)c21 the Activity was 0.8%.
For CCN(CC)CC(=O)N1CCOc2c(C)c(C)cc(C)c21, the Activity was 3.4%.
CCN(CC)CC(=O)Nc1c(C)cccc1C [LIDOCAINE] showed an Activity of 3.1%.
Work on CCN(CC)CC(=O)N1CC(C)(C)Oc2c(C)c(C)cc(C)c21 yielded an Activity of 1.6%.
For CCOC(=O)C1(C)CN(C(=O)CN(CC)CC)c2c(C)cc(C)c(C)c2O1 (stereo not given), the Activity was 3%.
For CCN(CC)CC(=O)N1CC(c2ccccc2)Oc2c(C)c(C)cc(C)c21 (stereo not given), the Activity was 0.5%.
In the case of CCN(CC)CC(=O)N1CC(c2ccccc2)Oc2c(C)c(C)c(OC)c(C)c21 (stereo not given), the Activity is reported as 2.8%.

Test system: Heart
Experiment: Antioxidant activity in ischemia-reperfusion injury exposed Wistar rat heart assessed as reduction of malondialdehyde level at 2 uM by thiobarbituric acid test relative to control
Assay type: functional
Set-up: scale not given: the % may be the effect or the level left
Conditions: not given
In short: as §1
Work on CCN(CC)CC(=O)N1CCOc2c(C)c(C)cc(C)c21 yielded an Activity of 34%.
With CCOC(=O)C1(C)CN(C(=O)CN(CC)CC)c2c(C)cc(C)c(C)c2O1 (stereo not given) the Activity was 61%.
Work on CCN(CC)CC(=O)N1CC(c2ccccc2)Oc2c(C)c(C)cc(C)c21 (stereo not given) yielded an Activity of 48%.

Species: Oryctolagus cuniculus
Experiment: Electrophysiological effect in New Zealand rabbit right ventricular papillary muscle assessed as resting membrane potential at 5 uM at 1 Hz stimulation frequency
Assay type: functional, tissue-based
Conditions: Muscle tissue
In short: (§2)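 Right ventricular papillary muscle tips were superfused at 37 °C with bicarbonate solution (pH 7.35-7.40, 95% O2/5% CO2). They were paced at 1 Hz (1000 ms cycle length) with 1 ms constant-current pulses through a bipolar platinum electrode. Transmembrane potentials were recorded by conventional microelectrodes, and RP, CT, APA, Vmax, APD50 and APD90 were measured automatically.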
CCN(CC)CC(=O)N1CC(C)(C)Oc2c(C)c(C)c(Cl)c(C)c21 showed an Activity of -85.3 mV.
Work on CCN(CC)CC(=O)N1CCOc2c(C)c(C)cc(C)c21 yielded an Activity of -85.8 mV.
In the case of CCN(CC)CC(=O)N1CC(C)(C)Oc2c(C)c(C)cc(C)c21, the Activity is reported as -85.9 mV.
In the case of CCOC(=O)C1(C)CN(C(=O)CN(CC)CC)c2c(C)cc(C)c(C)c2O1 (stereo not given), the Activity is reported as -86.6 mV.
Compound CCN(CC)CC(=O)N1CC(c2ccccc2)Oc2c(C)c(C)cc(C)c21 (stereo not given) has an Activity of -82.7 mV.

Test system: not listed separately
Experiment: Electrophysiological effect in New Zealand rabbit right ventricular papillary muscle assessed as action potential amplitude at 5 uM at 1 Hz stimulation frequency
Assay type: functional, Oryctolagus cuniculus, Muscle tissue
Conditions: not given
In short: as §2
For CCN(CC)CC(=O)N1CC(C)(C)Oc2c(C)c(C)c(Cl)c(C)c21, the Activity was 116.2 mV.
In the case of CCN(CC)CC(=O)N1CCOc2c(C)c(C)cc(C)c21, the Activity is reported as 111.9 mV.
Work on CCN(CC)CC(=O)N1CC(C)(C)Oc2c(C)c(C)cc(C)c21 yielded an Activity of 108.4 mV.
Compound CCOC(=O)C1(C)CN(C(=O)CN(CC)CC)c2c(C)cc(C)c(C)c2O1 (stereo not given) has an Activity of 110.9 mV.
Work on CCN(CC)CC(=O)N1CC(c2ccccc2)Oc2c(C)c(C)cc(C)c21 (stereo not given) yielded an Activity of 115.1 mV.

Test system: not listed separately
Experiment: Electrophysiological effect in New Zealand rabbit right ventricular papillary muscle assessed as action potential duration measured at 50% repolarization at 5 uM at 1 Hz stimulation frequency
Assay type: functional, Oryctolagus cuniculus, Muscle tissue
Conditions: not given
In short: as §2
For CCN(CC)CC(=O)N1CC(C)(C)Oc2c(C)c(C)c(Cl)c(C)c21, the Activity was 171.6 ms.
Work on CCN(CC)CC(=O)N1CCOc2c(C)c(C)cc(C)c21 yielded an Activity of 192.3 ms.
For CCN(CC)CC(=O)N1CC(C)(C)Oc2c(C)c(C)cc(C)c21, the Activity was 147.1 ms.
In the case of CCOC(=O)C1(C)CN(C(=O)CN(CC)CC)c2c(C)cc(C)c(C)c2O1 (stereo not given), the Activity is reported as 161.7 ms.
Work on CCN(CC)CC(=O)N1CC(c2ccccc2)Oc2c(C)c(C)cc(C)c21 (stereo not given) yielded an Activity of 175.6 ms.

Test system: not listed separately
Experiment: Electrophysiological effect in New Zealand rabbit right ventricular papillary muscle assessed as action potential duration measured at 90% repolarization at 5 uM at 1 Hz stimulation frequency
Assay type: functional, Oryctolagus cuniculus, Muscle tissue
Conditions: not given
In short: as §2
In the case of CCN(CC)CC(=O)N1CC(C)(C)Oc2c(C)c(C)c(Cl)c(C)c21, the Activity is reported as 214.4 ms.
CCN(CC)CC(=O)N1CCOc2c(C)c(C)cc(C)c21 showed an Activity of 236.8 ms.
Work on CCN(CC)CC(=O)N1CC(C)(C)Oc2c(C)c(C)cc(C)c21 yielded an Activity of 179.5 ms.
Work on CCOC(=O)C1(C)CN(C(=O)CN(CC)CC)c2c(C)cc(C)c(C)c2O1 (stereo not given) yielded an Activity of 201.2 ms.
For CCN(CC)CC(=O)N1CC(c2ccccc2)Oc2c(C)c(C)cc(C)c21 (stereo not given), the Activity was 210.9 ms.

Test system: not listed separately
Experiment: Electrophysiological effect in New Zealand rabbit right ventricular papillary muscle assessed as maximal rate of depolarization at 5 uM at 1 Hz stimulation frequency
Assay type: functional, Oryctolagus cuniculus, Muscle tissue
Conditions: not given
In short: as §2
CCN(CC)CC(=O)N1CC(C)(C)Oc2c(C)c(C)c(Cl)c(C)c21 gave an Activity of 188.4 V/s.
In the case of CCN(CC)CC(=O)N1CCOc2c(C)c(C)cc(C)c21, the Activity is reported as 200.2 V/s.
CCN(CC)CC(=O)N1CC(C)(C)Oc2c(C)c(C)cc(C)c21 gave an Activity of 175.4 V/s.
With CCOC(=O)C1(C)CN(C(=O)CN(CC)CC)c2c(C)cc(C)c(C)c2O1 (stereo not given) the Activity was 171.9 V/s.
CCN(CC)CC(=O)N1CC(c2ccccc2)Oc2c(C)c(C)cc(C)c21 (stereo not given) gave an Activity of 174.5 V/s.

Species: Oryctolagus cuniculus
Experiment: Electrophysiological effect in New Zealand rabbit right ventricular papillary muscle assessed as increase in conduction time at 5 uM at 1 Hz stimulation frequency
Assay type: functional, tissue-based
Conditions: Muscle tissue
In short: as §2
With CCN(CC)CC(=O)N1CC(C)(C)Oc2c(C)c(C)cc(C)c21 the Activity was “Active”.
With CCOC(=O)C1(C)CN(C(=O)CN(CC)CC)c2c(C)cc(C)c(C)c2O1 (stereo not given) the Activity was “Active”.
In the case of CCN(CC)CC(=O)N1CC(c2ccccc2)Oc2c(C)c(C)cc(C)c21 (stereo not given), the Activity is reported as “Active”.
